# Experimental data taken from PMC2917810 (Chemical biology & drug design, 2008).
# Read-outs that look alike come from different tables or passages of the source. Positions of bridges follow the written chain, without caps; N, C: chain ends. Residues, ends and D or L forms follow the SMILES beside them.
# Columns and labels:
# RGS4Δ51N = biological target: T1, RGS4Δ51N (Homo sapiens, UniProt P49798); experiment: Single turnover RGS-stimulated Gαo GTPase; format: biochemical; conditions: for inhibition of RGS4 activity (rate of RGS stimulated Gαo GTP hydrolysis): purified proteins, mean ± S.E.M., n ≥3, SEM; for activity on RGS4 GAP activity: single turnover GAP assay, RGS4Δ51N 75–125 nM
# T1 sequence (P49798 52-205 limits assumed): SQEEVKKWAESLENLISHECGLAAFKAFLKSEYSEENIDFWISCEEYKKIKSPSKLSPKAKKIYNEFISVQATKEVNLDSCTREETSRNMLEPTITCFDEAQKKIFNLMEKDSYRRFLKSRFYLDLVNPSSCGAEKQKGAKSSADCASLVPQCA
# Procedure, shortened: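 Single-turnover GTP hydrolysis by purified rat His6-Gαo with γ[32P]GTP, stimulated by human MBP-His6-RGS4Δ51N (75–125 nM). Soluble disulfide-cyclized peptides (≥95% pure) were tested at 50 μM, or lower where solubility limited. Rates came from time courses, reported as percent decrease in the RGS-stimulated rate; IC50 estimated from these single-concentration inhibitions. Mean ± S.E.M., n ≥3; t-test.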
# RGS7box = experiment: Single turnover GAP assay, RGS7; format: biochemical, human; conditions: RGS7box 500 nM
# Procedure, shortened: (§1)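 Single-turnover GTP hydrolysis by purified rat His6-Gαo with γ[32P]GTP, with or without RGS. The RGS proteins were human MBP-His6 constructs, purified on amylose then Ni-NTA: full-length RGS16 at 1.5 μM, RGS19Δ11C at 200 nM, and the RGS7 RGS domain (nucleotides 915–1359) at 500 nM. Test peptides were soluble, cyclized, and ≥95% pure.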
# RGS16 = experiment: Single turnover GAP assay, RGS16; format: biochemical, human; conditions: RGS16 1.5 μM
# Procedure, shortened: as §1
# [1] = Solubility and aggregation of soluble peptides; format: physicochemical
# RGS4 [2] = conditions: membrane based steady state GTPase assay; cited from earlier work
# RGS4 [3] = conditions: cited from earlier work
# RGS4Δ51N-Alexa Fluor 532 = experiment: FACScan flow cytometry binding of bead-bound peptides; set-up: species or system human; conditions: peptides on beads, 25 nM RGS4Δ51N-Alexa Fluor 532
# Procedure, shortened: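 Hit peptides resynthesized and disulfide-cyclized on 20 μm TentaGel beads; about 5 × 10^3 beads per sample (at most 5 nmoles peptide) washed, then incubated with RGS4Δ51N-Alexa Fluor 532 for at least 15 min at room temperature, protected from light. FACScan gated on acetylated TentaGel control beads, no compensation; their signal subtracted as background. Duplicates; one-way ANOVA with Bonferroni post-test.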
compound,measurement,setting,value
"CC(=O)NCC(=O)N[C@H](C(=O)N[C@H]1CSSC[C@@H](C(=O)N[C@@H](Cc2c[nH]c3ccccc23)C(N)=O)NC(=O)[C@H]([C@@H](C)O)NC(=O)CNC(=O)[C@H](Cc2ccccc2)NC1=O)[C@@H](C)O [2ad, Ac-Gly-Thr-c[Cys-Phe-Gly-Thr-Cys]-Trp-NH2, S-S] (Ac-GTCFGTCW-NH2; disulfide 3-7)",IC50,RGS4Δ51N,~50 µM
same,inhibition of RGS4 activity (rate of RGS stimulated Gαo GTP hydrolysis),RGS4Δ51N; 25 μM peptide (limited by solubility),30 ± 12%
same,activity against RGS7,RGS7box,inactive
same,activity against RGS16,RGS16,inactive
same,solubility,[1],limited by solubility
"1nd: free N-terminal, disulfide bridged version of hit 1 (H-YNCQGECE-NH2; disulfide 3-7; SMILES NC(=O)CC[C@@H]1NC(=O)[C@@H](NC(=O)[C@H](CC(N)=O)NC(=O)[C@@H](N)Cc2ccc(O)cc2)CSSC[C@@H](C(=O)N[C@@H](CCC(=O)O)C(N)=O)NC(=O)[C@H](CCC(=O)O)NC(=O)CNC1=O)",inhibition of RGS4 activity (rate of RGS stimulated Gαo GTP hydrolysis),RGS4Δ51N; 50 μM peptide in solution,33 ± 15%
2al: acetylated linear version of peptide 2 (Ac-GTCFGTCW-NH2; cysteine pairing not given here),activity on RGS4 GAP activity,RGS4Δ51N,inactive
"Ac-Val-Lys-c[Cys-Thr-Gly-Ile-Cys]-Glu-NH2, S-S (disulfide) [YJ34, reference compound]",solubility,[1],limited by solubility
same,IC50,RGS4 [2],26 µM
"4nd: free N-terminal, disulfide bridged version of hit 4 (H-KVCMGGCT-NH2; disulfide 3-7; SMILES CSCC[C@@H]1NC(=O)[C@@H](NC(=O)[C@@H](NC(=O)[C@@H](N)CCCCN)C(C)C)CSSC[C@@H](C(=O)N[C@H](C(N)=O)[C@@H](C)O)NC(=O)CNC(=O)CNC1=O)",inhibition of RGS4 activity (rate of RGS stimulated Gαo GTP hydrolysis),RGS4Δ51N; 50 μM peptide in solution,33 ± 16%
2nl: free N-terminal linear version of peptide 2 (H-GTCFGTCW-NH2; cysteine pairing not given here),activity on RGS4 GAP activity,RGS4Δ51N,inactive
"Ac-Val-Lys-[Cys-Thr-Gly-Phe-Cys]-Glu-NH2, S-S (disulfide) [peptide 20 in Roof et al]",inhibited RGS4 GAP activity,RGS4 [3]; at 100 μM,~40%
"C[C@@H](O)[C@@H]1NC(=O)CNC(=O)[C@H](Cc2ccccc2)NC(=O)[C@@H](NC(=O)[C@@H](NC(=O)CN)[C@@H](C)O)CSSC[C@@H](C(=O)N[C@@H](Cc2c[nH]c3ccccc23)C(N)=O)NC1=O [2nd, Gly-Thr-c[Cys-Phe-Gly-Thr-Cys]-Trp-NH2, S-S] (H-GTCFGTCW-NH2; disulfide 3-7)",IC50,RGS4Δ51N,~50 µM
same,inhibition of RGS4 activity (rate of RGS stimulated Gαo GTP hydrolysis),RGS4Δ51N; 50 μM peptide in solution,48 ± 7%
same,activity against RGS7,RGS7box,inactive
same,activity against RGS16,RGS16,inactive
"KVc[CMGGC]T-NH2, S-S (disulfide) [compound 4]",binding to RGS4Δ51N in FACScan assay,RGS4Δ51N-Alexa Fluor 532,bound RGS4 so well
same,activity on RGS4 GAP activity,RGS4Δ51N,little effect
"14nd: free N-terminal, disulfide bridged version of hit 14 (H-KHCYGFCK-NH2; disulfide 3-7; SMILES NCCCC[C@H](NC(=O)[C@@H]1CSSC[C@H](NC(=O)[C@H](Cc2c[nH]cn2)NC(=O)[C@@H](N)CCCCN)C(=O)N[C@@H](Cc2ccc(O)cc2)C(=O)NCC(=O)N[C@@H](Cc2ccccc2)C(=O)N1)C(N)=O)",solubility,"[1]; could not be tested at 50 μM in GAP assay, solubility verified by HPLC",limited by solubility
"KLc[CHGYC]H-NH2, S-S (disulfide) [compound 11]",aggregation,[1]; not evaluated in GAP assay for this reason,signs of aggregation
"Ac-Val-Lys-c[Cys-Thr-Ser-Ile-Cys]-Glu-NH2, S-S (disulfide) [BR2]",activity as RGS4 inhibitor,RGS4 [3],inactive
